{
  "source": "ChEMBL document CHEMBL1133421",
  "about": "“Novel peptidomimetic hematoregulatory compounds” (2000)",
  "system": "Murine stromal cell line",
  "assay": "In vitro ability to induce a hematopoietic synergistic factor from a murine stromal cell line at 0.10 ug/mL; Not Detected",
  "assay_type": "functional, cell-based",
  "conditions": "Mus musculus",
  "how_it_was_run": "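Murine stromal cell line C6.4 exposed to test compounds at 0.10, 1.0 and 10.0 µg/mL. Stromal supernatants then assayed for induced hematopoietic synergistic factor (HSF) activity in a murine bone marrow CFU-GM colony assay. Reference peptide included in every assay at 1.0 µg/mL as positive control.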",
  "data": [
    {"smiles": "O=C(CCNC(=O)[C@H](CO)NC(=O)c1ccc[nH]1)Nc1ccc(NC(=O)CCNC(=O)[C@H](CO)NC(=O)c2ccc[nH]2)cc1", "values": [
      {"measurement": "HSF release", "result": "Not detected"}
    ]}
  ]
}
